Experimental data from ChEMBL document CHEMBL1135836, “Cyclodextrin-derived host molecules as reversal agents for the neuromuscular blocker rocuronium bromide: synthesis and structure-activity relationships” (J Med Chem, 2002).
pEC50: −log10 of the molar value.

Assays:
Format in all cases: functional
Cavia porcellus [1] = test: In vivo reversal activity versus ~90% block by rocuronium in guinea pig
How it was run: (§1)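 Male Dunkin-Hartley guinea pigs (600-900 g), anaesthetized ip with pentobarbitone 10 mg/kg plus urethane 1000 mg/kg, tracheotomized and ventilated. Continuous iv rocuronium infusion (~10 nmol kg-1 min-1) was raised to a steady 85-90% block. Increasing iv doses of agent were given cumulatively. ED50 = 50% recovery versus preblock twitch, by regression. Mean ± SEM of at least two experiments, or one.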

Cavia porcellus [2] = test: In vivo reversal activity versus ~90% block by rocuronium in guinea pig, expressed as % of maximum reversal at 316 umol/kg conc.
How it was run: (§2)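 Male Dunkin-Hartley guinea pigs (600-900 g) anaesthetized ip with pentobarbitone 10 mg/kg plus urethane 1000 mg/kg, tracheotomized and artificially ventilated. Continuous iv rocuronium bromide infusion (~10 nmol kg-1 min-1) raised until steady-state twitch block of 85-90%. Increasing single iv doses of reversal agent given by a separate catheter. Max reversal is peak twitch recovery versus preblock height at highest dose tested; means ± SEM, n ≥ 2 or single experiment.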

Mus musculus [3] = organism: Mus musculus; test: In vitro reversal activity versus ~90% block by rocuronium in isolated mouse hemidiaphragm, expressed as % of maximum reversal at 360 uM conc.
Mus musculus [4] = organism: Mus musculus; test: In vitro reversal activity versus ~90% block by rocuronium in isolated mouse hemidiaphragm, expressed as effective conc.
Mus musculus [5] = organism: Mus musculus; test: In vitro reversal activity versus ~90% block by rocuronium in isolated mouse hemidiaphragm, expressed as % of maximum reversal at 216 uM conc.
Cavia porcellus [6] = test: In vivo reversal activity versus ~90% block by rocuronium in guinea pig, expressed as % of maximum reversal at 21 umol/kg conc.; how it was run: as §2
Mus musculus [7] = organism: Mus musculus; test: In vitro reversal activity versus ~90% block by rocuronium in isolated mouse hemidiaphragm, expressed as % of maximum reversal at 18 uM conc.
Cavia porcellus [8] = test: In vivo reversal activity versus ~90% block by rocuronium in guinea pig, expressed as % of maximum reversal at 30.7 umol/kg conc.; how it was run: as §2
Cavia porcellus [9] = test: In vivo reversal activity versus ~90% block by rocuronium in guinea pig, expressed as % of maximum reversal at 3.9 umol/kg conc.; how it was run: as §2
Mus musculus [10] = organism: Mus musculus; test: In vitro reversal activity versus ~90% block by rocuronium in isolated mouse hemidiaphragm, expressed as % of maximum reversal at 14.4 uM conc.
Cavia porcellus [11] = test: In vivo reversal activity versus ~90% block by rocuronium in guinea pig, expressed as % of maximum reversal at 25.6 umol/kg conc.; how it was run: as §2
Cavia porcellus [12] = test: In vivo reversal activity versus ~90% block by rocuronium in guinea pig, expressed as % of maximum reversal at 2.5 umol/kg conc.; how it was run: as §2
Mus musculus [13] = organism: Mus musculus; test: In vitro reversal activity versus ~90% block by rocuronium in isolated mouse hemidiaphragm, expressed as % of maximum reversal at 12.6 uM conc.
Cavia porcellus [14] = test: In vivo reversal activity versus ~90% block by rocuronium in guinea pig, expressed as % of maximum reversal at 0.6 umol/kg conc.; how it was run: as §1
Mus musculus [15] = organism: Mus musculus; test: In vitro reversal activity versus ~90% block by rocuronium in isolated mouse hemidiaphragm, expressed as % of maximum reversal at 5.4 uM conc.
Cavia porcellus [16] = test: In vivo reversal activity versus ~90% block by rocuronium in guinea pig, expressed as % of maximum reversal at 1.4 umol/kg conc.; how it was run: as §1
Mus musculus [17] = organism: Mus musculus; test: In vitro reversal activity versus ~90% block by rocuronium in isolated mouse hemidiaphragm, expressed as % of maximum reversal at 2.2 uM conc.
Cavia porcellus [18] = test: In vivo reversal activity versus ~90% block by rocuronium in guinea pig, expressed as % of maximum reversal at 1.3 umol/kg conc.; how it was run: as §1
Mus musculus [19] = organism: Mus musculus; test: In vitro reversal activity versus ~90% block by rocuronium in isolated mouse hemidiaphragm, expressed as % of maximum reversal at 7.2 uM conc.

Structure (SMILES) | pEC50 (Mus musculus [4]) | ED50 (Cavia porcellus [1]) [µmol/kg] | Max reversal (Mus musculus [7]) [%] | also measured
O=C([O-])c1ccccc1SCC1O[C@@H]2O[C@@H]3C(CSc4ccccc4C(=O)[O-])O[C@H](O[C@@H]4C(CSc5ccccc5C(=O)[O-])O[C@H](O[C@@H]5C(CSc6ccccc6C(=O)[O-])O[C@H](O[C@@H]6C(CSc7ccccc7C(=O)[O-])O[C@H](O[C@@H]7C(CSc8ccccc8C(=O)[O-])O[C@H](O[C@@H]8C(CSc9ccccc9C(=O)[O-])O[C@H](O[C@@H]9C(CSc%10ccccc%10C(=O)[O-])O[C@H](O[C@H]1C(O)C2O)C(O)C9O)C(O)C8O)C(O)C7O)C(O)C6O)C(O)C5O)C(O)C4O)C(O)C3O.[Na+].[Na+].[Na+].[Na+].[Na+].[Na+].[Na+].[Na+] (stereo partly drawn) | 3.64 | – | – | Max reversal (Mus musculus [5]): 42.3%
O=C([O-])CCC(=O)NCCSCC1O[C@@H]2O[C@@H]3C(CSCCNC(=O)CCC(=O)[O-])O[C@H](O[C@@H]4C(CSCCNC(=O)CCC(=O)[O-])O[C@H](O[C@@H]5C(CSCCNC(=O)CCC(=O)[O-])O[C@H](O[C@@H]6C(CSCCNC(=O)CCC(=O)[O-])O[C@H](O[C@@H]7C(CSCCNC(=O)CCC(=O)[O-])O[C@H](O[C@@H]8C(CSCCNC(=O)CCC(=O)[O-])O[C@H](O[C@@H]9C(CSCCNC(=O)CCC(=O)[O-])O[C@H](O[C@H]1C(O)C2O)C(O)C9O)C(O)C8O)C(O)C7O)C(O)C6O)C(O)C5O)C(O)C4O)C(O)C3O.[Na+].[Na+].[Na+].[Na+].[Na+].[Na+].[Na+].[Na+] (stereo partly drawn) | 5.97 | 0.07 | – | Max reversal (Cavia porcellus [14]): 107.1%; Max reversal (Mus musculus [15]): 99.4%
O=C([O-])c1ccc(SCC2O[C@@H]3O[C@@H]4C(CSc5ccc(C(=O)[O-])cc5)O[C@H](O[C@@H]5C(CSc6ccc(C(=O)[O-])cc6)O[C@H](O[C@@H]6C(CSc7ccc(C(=O)[O-])cc7)O[C@H](O[C@@H]7C(CSc8ccc(C(=O)[O-])cc8)O[C@H](O[C@@H]8C(CSc9ccc(C(=O)[O-])cc9)O[C@H](O[C@@H]9C(CSc%10ccc(C(=O)[O-])cc%10)O[C@H](O[C@@H]%10C(CSc%11ccc(C(=O)[O-])cc%11)O[C@H](O[C@H]2C(O)C3O)C(O)C%10O)C(O)C9O)C(O)C8O)C(O)C7O)C(O)C6O)C(O)C5O)C(O)C4O)cc1.[Na+].[Na+].[Na+].[Na+].[Na+].[Na+].[Na+].[Na+] (stereo partly drawn) | 6.00 | 0.12 | – | Max reversal (Cavia porcellus [16]): 97.6%; Max reversal (Mus musculus [17]): 97%
O=C([O-])c1cccc(SCC2O[C@@H]3O[C@@H]4C(CSc5cccc(C(=O)[O-])c5)O[C@H](O[C@@H]5C(CSc6cccc(C(=O)[O-])c6)O[C@H](O[C@@H]6C(CSc7cccc(C(=O)[O-])c7)O[C@H](O[C@@H]7C(CSc8cccc(C(=O)[O-])c8)O[C@H](O[C@@H]8C(CSc9cccc(C(=O)[O-])c9)O[C@H](O[C@@H]9C(CSc%10cccc(C(=O)[O-])c%10)O[C@H](O[C@@H]%10C(CSc%11cccc(C(=O)[O-])c%11)O[C@H](O[C@H]2C(O)C3O)C(O)C%10O)C(O)C9O)C(O)C8O)C(O)C7O)C(O)C6O)C(O)C5O)C(O)C4O)c1.[Na+].[Na+].[Na+].[Na+].[Na+].[Na+].[Na+].[Na+] (stereo partly drawn) | 5.48 | 0.28 | – | Max reversal (Cavia porcellus [18]): 102%; Max reversal (Mus musculus [19]): 95.7%

Further lines, with some results ahead:

pEC50 (Mus musculus [4]) | Structure (SMILES) | ED50 (Cavia porcellus [1]) [µmol/kg] | Max reversal (Mus musculus [7]) [%] | also measured
< 3.44 | OC[C@H]1O[C@@H]2O[C@H]3[C@H](O)[C@@H](O)[C@@H](O[C@H]4[C@H](O)[C@@H](O)[C@@H](O[C@H]5[C@H](O)[C@@H](O)[C@@H](O[C@H]6[C@H](O)[C@@H](O)[C@@H](O[C@H]7[C@H](O)[C@@H](O)[C@@H](O[C@H]8[C@H](O)[C@@H](O)[C@@H](O[C@H]1[C@H](O)[C@H]2O)O[C@@H]8CO)O[C@@H]7CO)O[C@@H]6CO)O[C@@H]5CO)O[C@@H]4CO)O[C@@H]3CO [BETADEX] | 20 | – | Max reversal (Cavia porcellus [2]): 92.9%; Max reversal (Mus musculus [3]): 29%
< 4.74 | O=C([O-])CSCC1O[C@@H]2O[C@@H]3C(CSCC(=O)[O-])O[C@H](O[C@@H]4C(CSCC(=O)[O-])O[C@H](O[C@@H]5C(CSCC(=O)[O-])O[C@H](O[C@@H]6C(CSCC(=O)[O-])O[C@H](O[C@@H]7C(CSCC(=O)[O-])O[C@H](O[C@H]1C(O)C2O)C(O)C7O)C(O)C6O)C(O)C5O)C(O)C4O)C(O)C3O.[Na+].[Na+].[Na+].[Na+].[Na+].[Na+] (stereo partly drawn) | > 21 | 22.8 | Max reversal (Cavia porcellus [6]): 3.6%
4.46 | O=C([O-])Cc1ccc(SCC2O[C@@H]3O[C@@H]4C(CO)O[C@H](O[C@@H]5C(CO)O[C@H](O[C@@H]6C(CO)O[C@H](O[C@@H]7C(CO)O[C@H](O[C@@H]8C(CO)O[C@H](O[C@@H]9C(CO)O[C@H](O[C@@H]%10C(CO)O[C@H](O[C@H]2C(O)C3O)C(O)C%10O)C(O)C9O)C(O)C8O)C(O)C7O)C(O)C6O)C(O)C5O)C(O)C4O)cc1.[Na+] (stereo partly drawn) | 4.55 | 45 | Max reversal (Cavia porcellus [8]): 97.1%
5.19 | OCCCCSCC1O[C@@H]2O[C@@H]3C(CSCCCCO)O[C@H](O[C@@H]4C(CSCCCCO)O[C@H](O[C@@H]5C(CSCCCCO)O[C@H](O[C@@H]6C(CSCCCCO)O[C@H](O[C@@H]7C(CSCCCCO)O[C@H](O[C@@H]8C(CSCCCCO)O[C@H](O[C@@H]9C(CSCCCCO)O[C@H](O[C@H]1C(O)C2O)C(O)C9O)C(O)C8O)C(O)C7O)C(O)C6O)C(O)C5O)C(O)C4O)C(O)C3O (stereo partly drawn) | 3.94 | 78.9 | Max reversal (Cavia porcellus [9]): 52.8%
5.31 | Oc1ccc(SCC2O[C@@H]3O[C@@H]4C(CSc5ccc(O)cc5)O[C@H](O[C@@H]5C(CSc6ccc(O)cc6)O[C@H](O[C@@H]6C(CSc7ccc(O)cc7)O[C@H](O[C@@H]7C(CSc8ccc(O)cc8)O[C@H](O[C@@H]8C(CSc9ccc(O)cc9)O[C@H](O[C@@H]9C(CSc%10ccc(O)cc%10)O[C@H](O[C@@H]%10C(CSc%11ccc(O)cc%11)O[C@H](O[C@H]2C(O)C3O)C(O)C%10O)C(O)C9O)C(O)C8O)C(O)C7O)C(O)C6O)C(O)C5O)C(O)C4O)cc1 (stereo partly drawn) | 4.1 | – | Max reversal (Mus musculus [10]): 93.2%; Max reversal (Cavia porcellus [11]): 79.3%
5.15 | O=C([O-])CCCCCSCC1O[C@@H]2O[C@@H]3C(CSCCCCCC(=O)[O-])O[C@H](O[C@@H]4C(CSCCCCCC(=O)[O-])O[C@H](O[C@@H]5C(CSCCCCCC(=O)[O-])O[C@H](O[C@@H]6C(CSCCCCCC(=O)[O-])O[C@H](O[C@@H]7C(CSCCCCCC(=O)[O-])O[C@H](O[C@@H]8C(CSCCCCCC(=O)[O-])O[C@H](O[C@@H]9C(CSCCCCCC(=O)[O-])O[C@H](O[C@H]1C(O)C2O)C(O)C9O)C(O)C8O)C(O)C7O)C(O)C6O)C(O)C5O)C(O)C4O)C(O)C3O.[Na+].[Na+].[Na+].[Na+].[Na+].[Na+].[Na+].[Na+] (stereo partly drawn) | 0.74 | – | Max reversal (Cavia porcellus [12]): 78.4%; Max reversal (Mus musculus [13]): 81.7%
